The test system of one data set is Human gammaherpesvirus 4. The data set is described as follows: Antiviral activity against EBV infected in human Akata cells by DNA hybridization assay. It is filed as functional, organism-based. As to conditions: human gammaherpesvirus 4, Akata. The essentials: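 Under an NIAID agreement, testing was done at Southern Research Institute as part of a 21-virus panel. EBV activity was assessed in Akata cells by DNA hybridization, and EC50 values were derived.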

The nature of data set [1]: Selectivity index, ratio of cytotoxicity towards human Akata cells to EC50 for EBV infected in human Akata cells. As to conditions: read-out: Selectivity Index. The class given is toxicity, cell-based.
Data set [2] deals with Human immunodeficiency virus 1. The data set is described as follows: Antiviral activity against HIV-1 3B/H9 infected in human HOG.R5 cells transfected with HIV1 LTR-GFP assessed as inhibition of viral replication by fluorescence analysis. It is filed as functional, organism-based. Conditions: Human immunodeficiency virus 1, 3B.
The nature of data set [3]: Cytotoxicity against human HOG.R5 cells infected with HIV-1 3B. The class given is cell-based. Summed up:
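Cytotoxicity was run in parallel with the anti-HIV assay, in the same GFP-reporter HOG·R5 line (HOS cells expressing CD4/CCR5). Cell-growth inhibition of the host cells was measured.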

Data set [4] concerns Human immunodeficiency virus 1. In words: Antiviral activity against HIV-1 3B/H9 infected in human HOG.R5 cells transfected with HIV1 LTR-GFP assessed as inhibition of viral replication at 15.9 uM by fluorescence analysis. The class given is functional. Conditions: Human immunodeficiency virus 1, 3B.
In data set [5] the test system is Human immunodeficiency virus 1. The data set is described as follows: Antiviral activity against HIV-1 3B/H9 infected in human HOG.R5 cells transfected with HIV1 LTR-GFP assessed as inhibition of viral replication at 10 ug/ml by fluorescence analysis. Conditions: Human immunodeficiency virus 1, 3B. The class given is functional.

As usually defined, the EC50 is the midpoint of the concentration-response curve. Take `O[C@]12CO[C@@H](c3ccc4c(c3)OCO4)[C@@]1(O)CO[C@@H]2c1ccc2c(c1)OCO2`: in the data set with Human gammaherpesvirus 4, the EC50 is 67 µM. For the same molecule, the selectivity ratio in data set [1] came to 1.2.
The IC50 is the concentration that gives 50% inhibition. For orientation: CC50 means the concentration at which the toxic effect on the cells reaches its halfway point. Read a high CC50 as better tolerance by the cells. The inhibition is the share of the control response that was lost under treatment. With `COc1cc(OC)c(C(=O)/C=C/c2ccc(O)cc2)c(OC)c1`, in data set [2], the 50% inhibitory concentration (IC50) was < 15.2 µM. For the same molecule, a half-maximal effect in the data set on Human gammaherpesvirus 4 (EC50) was put at 15 µM. In addition, the selectivity ratio in data set [1] was determined as 3.5. In addition, the midpoint of cytotoxicity in data set [3], the CC50, lay at 24.4 µM. Moreover, the inhibition at 15.9 µM in data set [4] came to 77%.
`C=Cc1c(C)c2cc3nc(c4c5[nH]c(cc6nc(cc1[nH]2)C(C)=C6CC)c(C)c5C(=O)[C@@H]4C(=O)OC)[C@@H](CCC(=O)O)[C@@H]3C` [PHEOPHORBIDE A]: the inhibition at 10 µg/mL in data set [5] worked out at 80%.
